Results taken from ChEMBL document CHEMBL1157353, “Synthesis and biological evaluation of (-)- and (+)-debromoflustramine B and its analogues as selective butyrylcholinesterase inhibitors” (J Med Chem, 2008).
The source made the active and inactive calls. The calls are words filed in the database; no cut-off is given here.

The compounds below were run against T1, Cholinesterase (Homo sapiens, UniProt P06276) (assay: Inhibition of human plasma BChE at <10000 uM after 20 mins by Ellman's method).
Assay type: cell-free

T1 sequence (P06276 whole entry): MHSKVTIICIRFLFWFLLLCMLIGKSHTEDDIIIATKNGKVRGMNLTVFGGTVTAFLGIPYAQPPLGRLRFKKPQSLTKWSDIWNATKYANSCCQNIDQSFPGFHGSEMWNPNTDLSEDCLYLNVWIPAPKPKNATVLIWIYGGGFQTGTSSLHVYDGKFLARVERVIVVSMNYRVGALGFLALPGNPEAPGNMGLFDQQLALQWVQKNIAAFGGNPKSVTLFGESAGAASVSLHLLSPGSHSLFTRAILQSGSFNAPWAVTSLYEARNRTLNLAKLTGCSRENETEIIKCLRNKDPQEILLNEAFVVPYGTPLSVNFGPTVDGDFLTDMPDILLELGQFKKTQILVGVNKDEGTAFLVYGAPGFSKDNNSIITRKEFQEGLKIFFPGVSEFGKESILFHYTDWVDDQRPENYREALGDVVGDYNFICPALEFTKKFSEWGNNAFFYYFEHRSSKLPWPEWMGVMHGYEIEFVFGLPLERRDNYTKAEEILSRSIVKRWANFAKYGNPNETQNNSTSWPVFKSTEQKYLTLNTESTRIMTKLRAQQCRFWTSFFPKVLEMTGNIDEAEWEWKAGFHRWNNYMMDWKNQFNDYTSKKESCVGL

Row | Structure (SMILES) | Activity
1 | COc1ccc2c(c1)C1(CC=C(C)C)CCN(Cc3ccccc3)C1N2Cc1ccccc1 (configuration not stated) | inactive
2 | CN1CCC2(Cc3ccncc3)c3ccccc3N(Cc3ccccc3)C12 (configuration not stated) | inactive
3 | CC(C)CCN1c2ccccc2C2(CCC(C)C)CCN(C)C12 (configuration not stated) | inactive
4 | CC(C)=CCC12CCN(C)C1N(C)c1ccccc12 (configuration not stated) | inactive
5 | COc1ccc2c(c1)C1(Cc3ccccc3)CCN(Cc3ccccc3)C1N2Cc1ccccc1 (configuration not stated) | inactive
6 | CC(C)=CCN1c2ccccc2[C@]2(CC=C(C)C)CCN(C)[C@H]12 [(-)-DEBROMOFLUSTRAMINE B] | inactive
7 | CC(C)=CCN1c2ccccc2C2(CC=C(C)C)CCN(Cc3ccccc3)C12 (configuration not stated) | inactive
8 | CN1CCC2(Cc3ccncc3)c3ccccc3N(Cc3ccncc3)C12 (configuration not stated) | inactive
9 | CCCN1c2ccccc2C2(CCC)CCN(C)C12 (configuration not stated) | inactive
10 | CN1CCC2(C)c3ccccc3N(C)C12 (configuration not stated) | inactive
11 | CCN1c2ccccc2C2(CC)CCN(C)C12 (configuration not stated) | inactive

Each compound was assayed against T1, Cholinesterase (assay: Inhibition of human plasma BChE after 20 mins by Ellman's method).
Assay type: cell-free
How it was run: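 Human plasma BChE, Ellman method, in 0.1 M phosphate buffer pH 8.0 with 340 µM butyrylthiocholine iodide. Compounds were preincubated with enzyme for 20 min at 37 °C before substrate was added, and an enzyme-free blank corrected for nonenzymatic hydrolysis. Compounds were screened at 1 mM; those giving >30% inhibition were run at nine concentrations (10-3–10-7 M), three times in triplicate. IC50 came from probit-transformed % activity versus log concentration.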

Row | Structure (SMILES) | IC50 [µM]
12 | CC(C)=CCN1c2ccccc2[C@]2(CC=C(C)C)CCN(C)[C@H]12 [(-)-DEBROMOFLUSTRAMINE B] | 1.37
13 | COc1ccc2c(c1)C1(CC=C(C)C)CCN(C)C1N2CC=C(C)C (configuration not stated) | 4.59
14 | COc1ccc2c(c1)C1(Cc3ccccc3)CCN(C)C1N2Cc1ccccc1 (configuration not stated) | 5.89
15 | CC(C)=CCN1c2ccccc2C2(CC=C(C)C)CCN(C)C12 (racemic) [(+/-)-DEBROMOFLUSTRAMINE B] | 2.59
16 | CC(C)=CCN1c2ccccc2[C@@]2(CC=C(C)C)CCN(C)[C@@H]12 [(+)-DEBROMOFLUSTRAMINE B] | 10300
17 | CC(C)=CCC12CCN(C)C1N(Cc1ccccc1)c1ccccc12 (configuration not stated) | 10
18 | CC(C)=CCN1CCC2(CC=C(C)C)c3ccccc3N(CC=C(C)C)C12 (configuration not stated) | 1.72
19 | CN1CCC2(Cc3ccccc3)c3ccccc3N(Cc3ccccc3)C12 (configuration not stated) | 22.1
20 | COc1ccc2c(c1)C1(CC=C(C)C)CCN(Cc3ccccc3)C1N2CC=C(C)C (configuration not stated) | 50
21 | CC(C)=CCN1c2ccccc2C2(CC=C(C)C)CCNC12 (configuration not stated) [DEMETHYLDEBROMOFLUSTRAMINE B] | 0.26
22 | COc1ccc2c(c1)C1(CC=C(C)C)CCN(C)C1N2Cc1ccccc1 (configuration not stated) | 7.54
